From article PMC4851236 (Nature, 2016)
“Also recorded” adds a separate entry of the source.

Key:
TR146 cells [1] = test: Cell damage assay; format: cell-based, human; conditions: for Induction of damage (LDH release): Ece1-I-VIII at 70 µM (Fig. 2b); for Damage of epithelial cells (LDH release) by peptide fragments: 70 µM, 24 h, individually or in combination
Summary of the method: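 Confluent TR146 cells serum-starved overnight, then exposed to test peptides for 24 h in serum-free DMEM. Culture supernatants assayed for lactate dehydrogenase activity with a colorimetric cytotoxicity kit. Activity quantified against a recombinant porcine LDH standard curve.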

TR146 cells [2] = test: Calcium flux; format: cell-based, human; conditions: Fura-2, readings up to 3 h
Summary of the method: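 Confluent TR146 monolayers loaded for 1 h at 37°C/5% CO2 with Fura-2 (2.5 mM stock in Pluronic F-127/DMSO) plus probenecid in HEPES-buffered saline (2 mM CaCl2, 10 mM glucose, pH 7.4). Dye then replaced by saline. Baseline read for 10 min at excitation 340 nm/emission 520 nm. Peptides added at different concentrations. Cytosolic calcium expressed as a fluorescence ratio.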

TR146 cells [3] = test: Western blotting of phospho-MKP1 and c-Fos induction; format: cell-based, human; conditions: for Induction of p-MKP1 and c-Fos: serum-free DMEM, 2 h post-stimulation, Western blot, Ece1-I-VIII incubated at 1.5 – 70 µM (Fig. 2a: 1.5 µM); for Induction of p-MKP1 and c-Fos by peptide fragments: 15 µM, 2 h, individually or in combination
Summary of the method: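 Serum-starved TR146 cells treated for 2 h in serum-free DMEM, then lysed on ice for 30 min in modified RIPA buffer (pH 7.4) with protease and phosphatase inhibitors. 20 µg protein resolved on 12% SDS-PAGE and transferred to nitrocellulose. Blots probed for phospho-MKP1 and c-Fos (primary 1:1000, HRP secondary 1:10,000), detected by chemiluminescence. α-actin used as loading control.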

TR146 cells [4] = test: Cytokine determination in culture supernatants; format: cell-based, human; conditions: for Induction of cytokines (G-CSF) by peptide fragments: 15 µM, 24 h, individually or in combination
[5] = FRET intercalation into phospholipid liposomes; conditions: phospholipid liposomes (DOPC with or without cholesterol), 100 mM KCl, 5 mM HEPES, pH 7.0
Summary of the method: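 Probe-dilution FRET assay. Phospholipid liposomes carried 1% (mol/mol) each of donor NBD-PE and acceptor rhodamine-PE. Lipids were dried from chloroform, taken up in 100 mM KCl, 5 mM HEPES, pH 7.0, and tip-sonicated. They then went through three 30 min cycles of 60°C heating and 4°C cooling and were held at 4°C for at least 12 h. After test peptide addition, intercalation was read as the rise in the donor (531 nm) to acceptor (593 nm) intensity ratio.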

[6] = Impedance spectroscopy of tethered bilayer lipid membranes; conditions: tBLMs, DOPC with or without cholesterol, 100 mM KCl, 5 mM HEPES, pH 7.0, room temperature
Summary of the method: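 tBLMs (10% tethering, 90% spacer lipids) were formed by solvent exchange from 3 mM lipid in ethanol, then buffered in 100 mM KCl, 5 mM HEPES, pH 7.0. Membranes were rinsed three times with buffer. Conductance and capacitance were recorded for 20 min before test peptide was injected at various concentrations, all at room temperature. Concentration-dependent conductance changes were averaged.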

Planar lipid bilayers = conditions: 5 mM HEPES, 100 mM KCl, pH 7.0, 37°C, Ece1-III62–93 0.125 µM (DOPC), Ece1-III62–92K 4 µM
Summary of the method: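 Montal-Mueller planar bilayers were bathed in 5 mM HEPES, 100 mM KCl, pH 7.0 (specific conductivity 17.2 mS/cm) at 37°C. Test peptide was added and membrane current was recorded for permeabilization events up to rupture.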

[7] = Circular dichroism spectroscopy; format: physicochemical; conditions: 15 µM peptide, 100 mM KCl, 5 mM HEPES, pH 7
Summary of the method: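 Peptide at 15 µM in 100 mM KCl, 5 mM HEPES, pH 7.0, in a 1.0 mm quartz cuvette, run at 25°C and 40°C. Spectra are the average of four scans, collected at 1 nm intervals with 2 nm bandwidth.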

TR146 cells [8] = test: Transcription factor; format: cell-based, human; conditions: 3 h post-stimulation, sub-lytic concentrations
Summary of the method: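 Serum-starved TR146 cells treated for 3 h in serum-free DMEM. Nuclear proteins recovered by differential lysis. 5 µg nuclear extract assayed for c-Fos DNA binding by plate-based transcription factor ELISA. Results expressed as fold-change in A450nm relative to resting cells.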

red blood cells = test: Hemolysis of red blood cells; format: cell-based; conditions: not shown
TR146 cells [9] = test: Whole cell patch clamp; format: cell-based, human; conditions: membrane potential −60 mV, room temperature
Summary of the method: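 TR146 cells cultured 48 h and recorded at 10–30% confluence while superfused with modified Krebs solution (pH 7.4). Pipettes 5–7 MΩ, filled with potassium acetate/KCl/HEPES/EGTA solution (free Ca2+ 40 nM). Current-voltage curves from 1 s steps, −100 to +50 mV. Treatments added to superfusate at final concentration, with vehicle controls and an ionomycin positive control. Cells analysed counted per condition.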

[10] = tested on: multiple human epithelial cell types; test: Direct lysis of epithelial cells; format: cell-based; conditions: not shown

**Q.** Which “Induction of damage (LDH release)” value (TR146 cells [1]; 24 h post-stimulation) does the source give for “Ece1-III62–93AA: Ece1-III62–93 with C-terminal KR motif substituted to AA” here?
**A.** significantly reduced

**Q.** What about the “Calcium influx (intracellular calcium level)” value (TR146 cells [2]) of the same substance?
**A.** significantly reduced

**Q.** What about the “Induction of p-MKP1 and c-Fos” value (TR146 cells [3]) of the same substance?
**A.** still induced

**Q.** What about the “Induction of G-CSF secretion” value (TR146 cells [4]; 24 h post-stimulation) of the same substance?
**A.** still induced

**Q.** And the “Intercalation into lipid membranes (FRET)” value [5]?
**A.** did not affect membrane intercalation

**Q.** And the “Permeabilization of tethered lipid membranes (conductance)” value [6]?
**A.** significantly reduced

**Q.** Which “Damage of epithelial cells (LDH release) by peptide fragments” value (TR146 cells [1]) does the source give for “Ece1-III86–93: C-terminal hydrophilic region of Ece1-III62–93 (KAFKGNKR; UniProt Q07730 86-93, looked up, fragment)” here?
**A.** Neither

**Q.** What about the “Induction of p-MKP1 and c-Fos by peptide fragments” value (TR146 cells [3]) of the same substance?
**A.** Neither

**Q.** And the “Induction of cytokines (G-CSF) by peptide fragments” value (TR146 cells [4])?
**A.** Neither

**Q.** With “SIIGIIMGILGNIPQVIQIIMSIVKAFKGNK [Ece1-III62–92K]” as the substance, how does the “Induction of damage (LDH release)” value (TR146 cells [1]; 24 h post-stimulation) read?
**A.** induces

**Q.** And the “Calcium influx (intracellular calcium level)” value (TR146 cells [2])?
**A.** induces

**Q.** And the “Induction of p-MKP1 and c-Fos” value (TR146 cells [3])?
**A.** induces

**Q.** And the “Lesions induced in planar lipid membranes” value (Planar lipid bilayers)?
**A.** heterogeneous and transient lesions leading to membrane rupture

**Q.** What about the “Secondary structure by circular dichroism” value [7] of the same substance?
**A.** α-helical

**Q.** And the “Induction of G-CSF secretion” value (TR146 cells [4]; 24 h post-stimulation)?
**A.** induces

**Q.** What about the “Induction of IL-1α secretion” value (TR146 cells [4]; 24 h post-stimulation) of the same substance?
**A.** induces

**Q.** And the “Intercalation into lipid membranes (FRET)” value [5]?
**A.** induces

**Q.** What about the “Permeabilization of tethered lipid membranes (conductance)” value [6] of the same substance?
**A.** induces

**Q.** What does the source list for “SIIGIIMGILGNIPQVIQIIMSIVKAFKGNKR [Ece1-III62–93]”?
**A.** Concentrations required to induce damage (LDH release) (TR146 cells [1]; 24 h post-stimulation): 70 µM; Induction of damage (LDH release) (TR146 cells [1]; 24 h post-stimulation): induced; Calcium influx (intracellular calcium level) (TR146 cells [2]): associated with calcium influx; Concentrations sufficient to induce c-Fos DNA binding (TR146 cells [8]): 1.5 to 15 µM; Hemolysis of red blood cells (red blood cells): induce hemolysis of red blood cells; Induction of p-MKP1 and c-Fos (TR146 cells [3]): induced; Lesions induced in planar lipid membranes (Planar lipid bilayers): heterogeneous and transient lesions leading finally to a rupture of the membrane; Evoked current in epithelial cells (patch clamp) (TR146 cells [9]): causes an inward current; Direct lysis of multiple human epithelial cell types [10]: directly lyse multiple human epithelial cell types; Secondary structure by circular dichroism [7]: α-helical conformation; Concentrations required to induce damage-associated cytokine IL-1α (TR146 cells [4]; 24 h post-stimulation): 70 µM; Concentrations required to induce damage-associated cytokine IL-6 (TR146 cells [4]; 24 h post-stimulation): 70 µM; Concentrations sufficient to induce G-CSF (TR146 cells [4]; 24 h post-stimulation): 1.5 to 15 µM; Concentrations sufficient to induce GM-CSF (TR146 cells [4]; 24 h post-stimulation): 1.5 to 15 µM; Induction of cytokines (TR146 cells [4]; 24 h post-stimulation, peptides 1.5 – 70 µM): induced; Intercalation into lipid membranes (FRET) [5]: able to efficiently intercalate; also recorded: slightly enhanced intercalation for pure DOPC; Permeabilization of tethered lipid membranes (conductance) [6]: enhanced in the presence of cholesterol

**Q.** With “Ece1-III62–85: N-terminal hydrophobic region of Ece1-III62–93” as the substance, how does the “Damage of epithelial cells (LDH release) by peptide fragments” value (TR146 cells [1]) read?
**A.** Neither

**Q.** And the “Induction of p-MKP1 and c-Fos by peptide fragments” value (TR146 cells [3])?
**A.** Neither

**Q.** What about the “Induction of cytokines (G-CSF) by peptide fragments” value (TR146 cells [4]) of the same substance?
**A.** Neither
